Calls of active or inactive are those of the source. No cut-off for these calls is given here.
Legend:
Rattus norvegicus [1] = species: Rattus norvegicus; assay: Selectivity between protection against glutamate-induced neuronal damage and alpha 1 adrenergic affinity; Not significant
Method in brief: (§1)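 Selectivity index: ratio of α1 adrenergic affinity ([3H]prazosin binding IC50) to neuroprotection IC50 (inhibition of glutamate-induced death of primary rat hippocampal neurons).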

[2] = target: T1, Adrenergic receptor alpha-1 (Rattus norvegicus, UniProt P15823+P23944+P43140); assay: In vitro binding affinity against Alpha-1 adrenergic receptor using [3H]prazosin as radioligand; format: protein assay
T1 sequence (P15823 whole entry): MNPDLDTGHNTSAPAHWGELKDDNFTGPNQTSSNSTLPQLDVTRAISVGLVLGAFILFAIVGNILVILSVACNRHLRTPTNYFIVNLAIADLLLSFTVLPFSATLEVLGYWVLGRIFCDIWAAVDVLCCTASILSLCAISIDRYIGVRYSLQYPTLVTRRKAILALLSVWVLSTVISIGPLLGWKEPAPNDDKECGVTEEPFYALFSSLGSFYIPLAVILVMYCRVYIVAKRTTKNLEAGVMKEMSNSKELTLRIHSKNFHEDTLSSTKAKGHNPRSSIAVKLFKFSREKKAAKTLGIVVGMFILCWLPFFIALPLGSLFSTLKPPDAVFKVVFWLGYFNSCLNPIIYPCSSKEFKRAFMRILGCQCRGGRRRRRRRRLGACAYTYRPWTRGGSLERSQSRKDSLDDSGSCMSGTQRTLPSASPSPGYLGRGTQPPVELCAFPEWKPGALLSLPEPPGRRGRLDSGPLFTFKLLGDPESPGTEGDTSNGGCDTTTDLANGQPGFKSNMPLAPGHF
T1 sequence (P23944 whole entry): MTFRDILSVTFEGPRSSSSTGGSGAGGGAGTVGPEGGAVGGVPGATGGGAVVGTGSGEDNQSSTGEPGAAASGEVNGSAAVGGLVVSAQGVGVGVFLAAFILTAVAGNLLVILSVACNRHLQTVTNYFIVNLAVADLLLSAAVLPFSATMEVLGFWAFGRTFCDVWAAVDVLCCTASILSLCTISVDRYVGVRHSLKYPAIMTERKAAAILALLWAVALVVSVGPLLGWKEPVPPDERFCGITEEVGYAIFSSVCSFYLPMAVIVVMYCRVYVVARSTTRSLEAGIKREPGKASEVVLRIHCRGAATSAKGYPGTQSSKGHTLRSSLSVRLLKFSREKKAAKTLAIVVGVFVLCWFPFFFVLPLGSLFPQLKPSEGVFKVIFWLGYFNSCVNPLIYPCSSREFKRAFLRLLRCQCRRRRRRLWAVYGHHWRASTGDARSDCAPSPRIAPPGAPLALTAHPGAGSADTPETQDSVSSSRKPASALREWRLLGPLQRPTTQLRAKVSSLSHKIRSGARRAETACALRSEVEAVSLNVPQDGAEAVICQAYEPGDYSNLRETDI
T1 sequence (P43140 whole entry): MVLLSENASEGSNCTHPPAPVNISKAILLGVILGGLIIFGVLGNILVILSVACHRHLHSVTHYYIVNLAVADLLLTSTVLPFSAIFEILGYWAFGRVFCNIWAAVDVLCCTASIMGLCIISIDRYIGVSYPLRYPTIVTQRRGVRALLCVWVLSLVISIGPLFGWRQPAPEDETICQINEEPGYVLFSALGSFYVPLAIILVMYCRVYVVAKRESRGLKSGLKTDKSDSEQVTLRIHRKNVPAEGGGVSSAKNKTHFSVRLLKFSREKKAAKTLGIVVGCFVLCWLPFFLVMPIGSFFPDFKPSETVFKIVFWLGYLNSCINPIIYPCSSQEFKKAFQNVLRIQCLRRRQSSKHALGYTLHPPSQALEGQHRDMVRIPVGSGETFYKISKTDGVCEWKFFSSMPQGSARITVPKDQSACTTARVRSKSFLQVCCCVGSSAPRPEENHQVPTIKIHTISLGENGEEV

Glutamate NMDA receptor = assay: In vitro inhibition of glutamate induced neuronal death in primary cultures of rat hippocampal neurons.; format: functional, tissue-based, Hippocampus
Rattus norvegicus [3] = species: Rattus norvegicus; assay: Selectivity between protection against glutamate-induced neuronal damage and alpha 1 adrenergic affinity; method in brief: as §1
[4] = In vivo inhibition of NMDA-stimulated fos induction in mouse following i.p. administration.; format: functional; details: ip
Method in brief: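 Male CF-1 mice (20–25 g), 12 h light/dark, 22 °C. Compound in 50% poly(ethylene glycol) given ip 30 min before NMDA 75 mg/kg ip (subseizure dose). After 1 h: pentobarbital, paraformaldehyde perfusion, two 50 μm hippocampal coronal sections per brain. Sheep anti-Fos (1:1500) immunostaining by avidin–biotin method, glucose oxidase substrate. ED50 calculated against vehicle-only and NMDA-only sections.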

Rattus norvegicus [5] = assay: In vivo inhibition of haloperidol-induced catalepsy in rat following s.c. administration.; format: functional; details: sc

Row | SMILES | IC50 [2] | Selectivity ratio (Rattus norvegicus [1]) | IC50 (Glutamate NMDA receptor) | Selectivity ratio (Rattus norvegicus [3]) | ED50 [4] | ED50 (Rattus norvegicus [5])
1 | C[C@@H]([C@@H](O)c1ccc(O)cc1)N1CCN(Cc2ccccc2)CC1 | – | inactive | – | – | – | –
2 | C[C@@H]([C@@H](O)c1ccc(O)cc1)N1CCC(O)(c2ccc(Cl)cc2)CC1 | 1.48 µM | – | 0.002 µM | 740 | – | –
3 | C[C@@H]([C@@H](O)c1ccccc1)N1CCC(O)(c2ccccc2)CC1 | > 10 µM | inactive | > 1 µM | – | – | –
4 | C[C@@H]([C@@H](O)c1ccc(O)cc1)N1CCC(O)(c2ccc(F)cc2)CC1 | 2.7 µM | – | 0.004 µM | 675 | – | –
5 | C[C@H]([C@H](O)c1ccc(O)cc1)N1CCC(O)(c2ccccc2)CC1 | 8.45 µM | – | – | – | 5 mg/kg | 0.5 mg/kg
6 | Cc1ccc(C2(O)CCN([C@@H](C)[C@@H](O)c3ccc(O)cc3)CC2)cc1 | 2.166 µM | – | 0.0027 µM | 1080 | – | –
7 | Oc1ccc(C(O)CN2CCC(O)(Cc3ccccc3)CC2)cc1 (stereo not given) | > 10 µM | – | 0.063 µM | > 158 | – | –
8 | C[C@@H]([C@@H](O)c1ccc(O)cc1)N1CCC(O)(c2ccccc2)CC1 (stereo in doubt; 10) [TRAXOPRODIL] | 5.7 µM | – | – | – | – | –
9 | COC1(Cc2ccccc2)CCN([C@@H](C)[C@@H](O)c2ccc(O)cc2)CC1 | – | inactive | > 10 µM | – | – | –
10 | C[C@@H]([C@@H](O)c1ccc(F)cc1)N1CCC(O)(c2ccccc2)CC1 | 6.9 µM | inactive | > 1 µM | – | – | –
11 | C[C@@H]([C@@H](O)c1ccc(O)cc1)N1CCN(C(=O)c2ccccc2)CC1 | > 10 µM | inactive | > 10 µM | – | – | –
12 | C[C@@H]([C@@H](O)c1ccc(O)cc1)N1CCC(O)(c2ccccc2)CC1 (stereo in doubt) [TRAXOPRODIL] | 19.52 µM | – | – | – | 1 mg/kg | 0.4 mg/kg
13 | C[C@@H]([C@@H](O)c1ccc(Cl)cc1)N1CCC(O)(c2ccccc2)CC1 | 3.133 µM | inactive | > 1 µM | – | – | –

The next lines start with results.

Row | IC50 [2] | SMILES | Selectivity ratio (Rattus norvegicus [1]) | IC50 (Glutamate NMDA receptor) | Selectivity ratio (Rattus norvegicus [3]) | ED50 [4] | ED50 (Rattus norvegicus [5])
14 | 2.3 µM | C[C@@H]([C@@H](O)c1ccc(O)cc1)N1CCC(O)(CCCCc2ccccc2)CC1 | – | 1 µM | 2.3 | – | –
15 | > 10 µM | CC[C@@H]([C@@H](O)c1ccc(O)cc1)N1CCC(O)(Cc2ccccc2)CC1 | – | 0.068 µM | > 147 | – | –
16 | > 10 µM | CCC[C@@H]([C@@H](O)c1ccc(O)cc1)N1CCC(O)(Cc2ccccc2)CC1 | – | – | 7.7 | – | –
17 | > 10 µM | C[C@@H]([C@@H](O)c1ccc(O)cc1)N1CCC(O)(Cc2ccccc2)CC1 | – | – | > 172 | – | –
18 | 0.137 µM | C[C@@H]([C@@H](O)c1ccc(O)cc1)N1CCC(O)(CCc2ccccc2)CC1 | – | 0.0013 µM | 105 | – | –
19 | 2.35 µM | C[C@@H]([C@@H](O)c1ccc(O)cc1)N1CCC(O)(CCCc2ccccc2)CC1 | – | 0.0157 µM | 150 | – | –

Reference: ChEMBL document CHEMBL1128605, “(1S,2S)-1-(4-hydroxyphenyl)-2-(4-hydroxy-4-phenylpiperidino)-1-propanol: a potent new neuroprotectant which blocks N-methyl-D-aspartate responses” (J Med Chem, 1995)
